In ChEMBL document CHEMBL1146592, “Structures of new friedelane-type triterpenes and eudesmane-type sesquiterpene and aldose reductase inhibitors from Salacia chinensis” (J Nat Prod, 2003) one finds IC50 and inhibition data, which are given here for 25 molecules.

The target in assay [1] is Aldo-keto reductase family 1 member B1 (Rattus norvegicus, UniProt P07943). The assay is described as follows: Inhibition of aldose reductase in rat lens homogenate. The method, boiled down:
(§1)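 Crude enzyme was supernatant of rat lens homogenate. Reaction was started with NADPH at 30 °C, run 30 min and stopped with HCl. NADP was converted to a fluorescent product with NaOH/imidazole at 60 °C for 20 min. Read-out was fluorescence at ex 360/em 460 nm.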

For assay [2], the target named is Aldo-keto reductase family 1 member B1 (Rattus norvegicus) (UniProt P07943). Kind of assay: Inhibition of aldose reductase in rat lens homogenate at 100 uM. In outline:
as §1

The target is the same in assay [3]. Kind of assay: Inhibition of aldose reductase in rat lens homogenate at 30 uM. In outline: as §1

The IC50 is the point on the concentration scale where inhibition reaches its midpoint. In assay [1], `CC1(C)[C@@H](O)CC[C@]2(C)[C@H]3CC=C4[C@@H]5C[C@](C)(C(=O)O)C[C@H](O)[C@]5(C)CC[C@@]4(C)[C@]3(C)CC[C@@H]12` [MAYTENFOLIC ACID] gave an IC50 of 72 µM.

The term inhibition denotes the percentage by which the read-out fell short of the control. `COc1cc([C@H]2c3c(cc(OC)c(O)c3OC)C[C@@H](CO)[C@@H]2CO)ccc1O` registered an inhibition in assay [2] of 24%. In assay [1], this molecule had an IC50 greater than 100 µM.

For the molecule `C[C@@H]1[C@H]2C3=CC[C@@H]4[C@@]5(C)CC[C@H](O)C(C)(C)[C@@H]5CC[C@@]4(C)[C@]3(C)CC[C@@]2(C)[C@@H](O)C[C@H]1C(=O)O` [TRIPTERYGIC ACID A], the inhibition in assay [2] amounted to 27%. Also, the IC50 in assay [1] is greater than 100 µM.

On to `Oc1cc(O)c2c(c1)O[C@H](c1ccc(O)c(O)c1)[C@H](O)C2` [(-)-EPICATECHIN], for which the inhibition in assay [3] stood at 41%. Besides, in assay [1], the IC50 was greater than 30 µM.

As for `COc1cc([C@H]2c3c(cc(OC)c(O)c3OC)C[C@@H](CO)[C@@H]2CO)cc(OC)c1O`, the inhibition in assay [2] was determined as 10%. For the same molecule, the IC50 in assay [1] was greater than 100 µM.

Consider `C[C@H]1C(=O)CC[C@@H]2[C@]1(C)CC[C@H]1[C@@]2(C)CC[C@@]2(C)[C@@H]3C[C@](C)(C(=O)O)CC[C@]3(C)CC[C@]12C` [MAYTENOIC ACID], for which the inhibition in assay [2] was 44%. The molecule also returned an IC50 in assay [1] greater than 100 µM.

`CC1(C)[C@@H](O)CC[C@]2(C)[C@H]3CC=C4[C@@H]5C[C@](C)(C(=O)O)C[C@@H](O)[C@]5(C)CC[C@@]4(C)[C@]3(C)CC[C@@H]12` had an IC50 in assay [1] of 26 µM.

In assay [2], `C[C@@H]1[C@H]2C3=CC[C@@H]4[C@@]5(C)CCC(=O)C(C)(C)[C@@H]5CC[C@@]4(C)[C@]3(C)CC[C@@]2(C)[C@@H](O)C[C@H]1C(=O)O` [DEMETHYLREGELIN] displayed an inhibition of 26%. The IC50 in assay [1] is greater than 100 µM.

Molecule `C[C@@H]1[C@@]23CC[C@H]4[C@@](C)(CC[C@@]5(C)[C@@H]6C[C@](C)(C(=O)O)CC[C@]6(C)CC[C@]45C)[C@@H]2C[C@@H](O)[C@]1(O)OC3` [ORTHOSPHENIC ACID] gave an inhibition in assay [2] of 19%. For the same molecule, the IC50 in assay [1] is greater than 100 µM.

For `CC1(C)CC[C@]2(C)CC[C@]3(C)C(=CC[C@@H]4[C@@]5(C)CCC(=O)C(C)(C)[C@@H]5CC[C@]43C)[C@@H]2C1`, the inhibition in assay [2] came out at 3%. Also, the IC50 in assay [1] is greater than 100 µM.

On to `C[C@H]1C(=O)CC[C@@H]2[C@]1(C)CC[C@H]1[C@@]2(C)CC[C@@]2(C)[C@@H]3CC(C)(C)CC[C@]3(C)C[C@H](O)[C@]12C`, for which the inhibition in assay [2] turned out to be 8%. This molecule displayed an IC50 in assay [1] greater than 100 µM.

As for `Oc1cc(O)c2c(c1)O[C@H](c1ccc(O)c(O)c1)[C@@H](O)C2` [CIANIDANOL], the inhibition in assay [3] was 38%. Moreover, in assay [1], the IC50 was greater than 30 µM.

On to `C[C@H]1C(=O)CC[C@@H]2[C@]1(C)CC[C@H]1[C@@]2(C)CC[C@@]2(C)[C@@H]3C[C@](C)(CO)CC[C@]3(C)CC[C@]12C` [3-OXO-29-HYDROXYFRIEDELANE], for which, in assay [1], it took 98 µM to reach half-maximal inhibition (IC50).

In assay [1], `CC1=C2CC[C@H]3[C@@](C)(CC[C@@]4(C)[C@@H]5C[C@@H](C)C(=O)[C@@H](O)[C@]5(C)CC[C@]34C)[C@@H]2C[C@H](O)C1=O` [TRIPTOCALLINE A] yielded an IC50 of 14 µM.

In assay [2], `CC1(C)CC[C@]2(C)CC[C@]3(C)C(=CC[C@@H]4[C@@]5(C)CC[C@H](O)C(C)(C)[C@@H]5CC[C@]43C)[C@@H]2C1` [beta-AMYRIN] displayed an inhibition of 6%. In assay [1], this molecule showed an IC50 greater than 100 µM.

In assay [1], `CC1=C(O)C(=O)C=C2C1=CC=C1[C@@]2(C)CC[C@@]2(C)[C@@H]3C[C@@H](C)C(=O)C[C@]3(C)CC[C@]12C` [TINGENONE] came in with an IC50 of 13 µM.

In assay [2], `COc1cc([C@H]2c3cc(O)c(OC)cc3C[C@@H](CO)[C@@H]2CO)ccc1O` [ISOLARICIRESINOL] had an inhibition of 36%. Further, the IC50 in assay [1] is greater than 100 µM.

In turn, `O=c1c2cc(O)c(O)cc2oc2cc(O)c([C@@H]3O[C@H](CO)[C@@H](O)[C@H](O)[C@H]3O)c(O)c12` [MANGIFERIN] came in with an IC50 in assay [1] of 3.2 µM.

The molecule `Oc1cc(O)c2c(c1)O[C@H](c1cc(O)c(O)c(O)c1)[C@H](O)C2` [EPIGALLOCATECHIN] displayed an inhibition in assay [3] of 19%. This molecule showed an IC50 in assay [1] greater than 30 µM.

`C[C@H]1C(=O)[C@H](O)C[C@@H]2[C@]1(C)CC[C@H]1[C@@]2(C)CC[C@@]2(C)[C@@H]3C[C@](C)(C(=O)O)CC[C@]3(C)CC[C@]12C` [WILFOLIC ACID C] returned an inhibition in assay [2] of 48%. The molecule further came in with an IC50 in assay [1] of 100 µM.

In assay [2], `CC1(C)C(=O)CC[C@]2(C)[C@H]3CC=C4[C@@H]5C[C@](C)(C(=O)O)C[C@H](O)[C@]5(C)CC[C@@]4(C)[C@]3(C)CC[C@@H]12` had an inhibition of 25%. Also, the IC50 in assay [1] was greater than 100 µM.

In turn, `Cc1c(O)c(O)cc2c1CC[C@H]1[C@@]2(C)CC[C@@]2(C)[C@@H]3C[C@@H](C)C(=O)[C@@H](O)[C@]3(C)CC[C@]12C` [REGEOL A] had an IC50 in assay [1] of 30 µM.

On to `C[C@@H]1[C@@]23CC[C@H]4[C@@](C)(CC[C@@]5(C)[C@@H]6C[C@](C)(C(=O)O)CC[C@]6(C)CC[C@]45C)[C@@H]2CC[C@@]1(O)OC3` [SALASPERMIC ACID], for which, in assay [2], the inhibition came out at 2%. Moreover, the IC50 in assay [1] is greater than 100 µM.

In the case of `CC1=C(O)C(=O)C=C2C1=CC=C1[C@@]2(C)CC[C@@]2(C)[C@@H]3C[C@@H](C)C(=O)[C@@H](O)[C@]3(C)CC[C@]12C` [TINGENIN B], in assay [1], the IC50 came out at 7 µM.

The molecule `CC(=O)OC[C@]12[C@@H](OC(=O)c3ccccc3)C[C@@H]3[C@@H](OC(C)=O)[C@]1(OC3(C)C)[C@H](C)C[C@H](OC(C)=O)[C@@H]2O` [CELAHIN C] came in with an IC50 in assay [1] of 95 µM.
